Results: ChEMBL document CHEMBL1124248, “Preparation and antischistosomal and antitumor activity of hycanthone and some of its congeners. Evidence for the mode of action of hycanthone” (1988)

What was measured:
Mus musculus [1] = assay: In vivo antitumor activity against p-388 lymphocytic leukemia in mice at 12.5 mg/kg; Toxic; format: functional, organism-based; set-up: dose 12.5 mg/kg
In short: (§1)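 Murine P388 lymphocytic leukemia model tested by the National Cancer Institute. Compound given once daily for 9 days; activity expressed as T/C.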

Nucleic Acid [2] = assay: In vitro binding of [3H]HNMC to calf thymus DNA after precipitation with alcohol and TCA was measured after 4 day; format: nucleic-acid assay; details: Bos taurus
In short: (§2)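 0.02 µCi of 3H-labelled drug was added to 50 µg calf thymus DNA in 20 µL of 0.1 M citrate-phosphate buffer, pH 7. Incubated 1.5 h at 37 °C in the dark, diluted to 0.1 mL saline and dialyzed against saline at 4 °C for up to 4 days. Duplicate 10 µL samples taken from inside the bags at intervals were counted directly, or after TCA precipitation.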

Nucleic Acid [3] = assay: In vitro binding of [3H]HNMC to calf thymus DNA was measured after 3 days; format: nucleic-acid assay; details: Bos taurus; in short: as §2
Nucleic Acid [4] = assay: In vitro binding of [3H]HNMC to calf thymus DNA after precipitation with alcohol and TCA was measured after 2 hours; format: nucleic-acid assay; details: Bos taurus; in short: as §2
Schistosoma mansoni [5] = assay: Day 50% survival of worms in culture of HC resistant Schistosoma mansoni; format: functional
In short: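 Adult HC-resistant S. mansoni were exposed in vitro and kept in culture. The value is the day by which 50% of worms were dead. Cultures were ended at different times in different experiments. Concentrations are given in M × 10^6.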

HeLa [6] = assay: Incorporation of 2*10e-6 M [3H]uridine in HeLa cells in presence of HNMC measured as TCA precipitable radioactivity compared with non treated controls; format: functional, cell-based; details: Homo sapiens
In short: (§3)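 HeLa cells (10^6 per duplicate tube) were incubated 1 h with drug. [3H]uridine was then added and incubation continued 1 h with drug present. Cells were washed with cold saline and precipitated with 10% TCA. Precipitates were collected on glass filters, TCA-washed and counted. Values are % TCA-precipitable radioactivity versus untreated controls.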

[7] = Total radioactivity of [3H]HNMC was evaluated after 2 hr; format: functional
In short: (§4)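 3H-labelled drug (0.02 µCi) was mixed with 50 µg calf thymus DNA in 0.1 M citrate-phosphate buffer, pH 7, and incubated in the dark for 1.5 h at 37 °C. The mix was diluted in saline and dialysed against saline at 4 °C. Duplicate samples drawn from inside the bags at intervals up to 4 days were counted directly.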

Schistosoma mansoni [8] = assay: Incorporation of 6M *10e6 [3H]-uridine in hycanthone(HC) sensitive Schistosoma mansoni; format: functional
Mus musculus [9] = assay: In vivo antitumor activity against p-388 lymphocytic leukemia in mice at 3.13 mg/kg; format: functional; in short: as §1
Nucleic Acid [10] = assay: In vitro binding of [3H]HNMC to calf thymus DNA was measured after 2 hours; format: nucleic-acid assay; details: Bos taurus; in short: as §2
Nucleic Acid [11] = assay: In vitro binding of [3H]HNMC to calf thymus DNA was measured after 2 days; format: nucleic-acid assay; details: Bos taurus; in short: as §2
Nucleic Acid [12] = assay: In vitro binding of [3H]HNMC to calf thymus DNA was measured after 4 day; format: nucleic-acid assay; details: Bos taurus; in short: as §2
HeLa [13] = assay: Binding of 5x 10e-4 M [3H]HNMC to HeLa DNA; format: functional, Homo sapiens
In short: (§5)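 HeLa cells exposed 1 h to [3H]-labelled drug, washed three times with saline, then held 30 min at 37 °C in drug-free medium. After a 2 h digestion at 37 °C, crude DNA was ethanol-precipitated, purified on a CsCl density gradient, dialyzed and reprecipitated. DNA was quantified by A260. An aliquot was treated with DNase, and DNase-sensitive radioactivity was expressed as drug molecules per base pair.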

[14] = Total radioactivity of [3H]HNMC was evaluated after 2 hours; format: functional; in short: as §4
HeLa [15] = assay: Incorporation of 2*10e-5 M [3H]uridine in HeLa cells in absence of HNMC measured as TCA precipitable radioactivity compared with non treated controls; format: functional, cell-based; details: Homo sapiens
In short: (§6)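 HeLa cells (10^6 per duplicate tube) were exposed to drug for 1 h, washed three times with medium, then held 2 h in drug-free medium. [3H]uridine was added for 1 h. Cells were precipitated with 10% TCA, and precipitates were filter-collected and counted. Values are % TCA-precipitable radioactivity versus untreated controls.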

HeLa [16] = assay: Incorporation of 10e-5 M [3H]uridine in HeLa cells in presence of HNMC measured as TCA precipitable radioactivity compared with non treated controls; format: functional, cell-based; details: Homo sapiens; in short: as §3
HeLa [17] = assay: Incorporation of 2*10e-5 M [3H]uridine in HeLa cells in presence of HNMC measured as TCA precipitable radioactivity compared with non treated controls; format: functional, cell-based; details: Homo sapiens; in short: as §3
HeLa [18] = assay: Binding of 1x 10e-5 M [3H]HNMC to HeLa DNA; format: functional, Homo sapiens; in short: as §5
Nucleic Acid [19] = assay: In vitro binding of [3H]HNMC to calf thymus DNA after precipitation with alcohol and TCA was measured; format: nucleic-acid assay; details: Bos taurus; in short: as §2
HeLa [20] = assay: Incorporation of 10e-5 M [3H]uridine in HeLa cells in absence of HNMC measured as TCA precipitable radioactivity compared with non treated controls; format: functional, cell-based; details: Homo sapiens; in short: as §6
Schistosoma mansoni [21] = assay: Incorporation of 6M *10e6 [3H]uridine in hycanthone(HC) resistant Schistosoma mansoni; format: functional
In short: (§7)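 Adult HC-resistant S. mansoni were treated in vitro, and [3H]uridine incorporation by the worms was measured. Values are % of control. Concentrations are given in M × 10^6.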

Mus musculus [22] = assay: In vivo antitumor activity against p-388 lymphocytic leukemia in mice at 6.25 mg/kg; format: functional; in short: as §1
HeLa [23] = assay: Incorporation of 2*10e-6 M [3H]uridine in HeLa cells in absence of HNMC measured as TCA precipitable radioactivity compared with non treated controls; format: functional, cell-based; details: Homo sapiens; in short: as §6
Nucleic Acid [24] = assay: In vitro binding of [3H]HNMC to calf thymus DNA after precipitation with alcohol and TCA was measured after 2 day; format: nucleic-acid assay; details: Bos taurus; in short: as §2
Schistosoma mansoni [25] = assay: Incorporation of 1.2 M *10e6 [3H]uridine in hycanthone(HC) resistant Schistosoma mansoni; format: functional; in short: as §7
Nucleic Acid [26] = assay: In vitro binding of [3H]HNMC to calf thymus DNA; format: nucleic-acid assay; details: Bos taurus; in short: as §2
[27] = (§8) Total radioactivity of [3H]HNMC was evaluated after 1 day; format: functional; in short: as §4
[28] = as §8; format: functional; in short: as §4; remark: listed apart in the source
Nucleic Acid [29] = assay: In vitro binding of [3H]HNMC to calf thymus DNA was measured after 1 day; format: nucleic-acid assay; details: Bos taurus; in short: as §2
Nucleic Acid [30] = assay: In vitro binding of [3H]HNMC to calf thymus DNA after precipitation with alcohol and TCA was measured after 3 days; format: nucleic-acid assay; details: Bos taurus; in short: as §2
[31] = (§9) Total radioactivity of [3H]HNMC was evaluated after 3 days; format: functional; in short: as §4
Schistosoma mansoni [32] = assay: Incorporation of 1.2 M*10e6 [3H]uridine in hycanthone(HC) sensitive Schistosoma mansoni; format: functional
HeLa [33] = assay: Binding of 1x 10e-4 M [3H]HNMC to HeLa DNA; format: functional, Homo sapiens; in short: as §5
Schistosoma mansoni [34] = assay: Day 50% survival of worms in culture of HC sensitive Schistosoma mansoni; format: functional
Nucleic Acid [35] = assay: In vitro binding of [3H]HNMC to calf thymus DNA after precipitation with alcohol and TCA was measured after 1 day; format: nucleic-acid assay; details: Bos taurus; in short: as §2
[36] = as §9; format: functional; in short: as §4; remark: listed apart in the source

For CCN(CC)CCNc1ccc(COC(=O)NC)c2sc3ccccc3c(=O)c12, the T/C (Mus musculus [1]) was “Toxic”, the Radioactivity (Nucleic Acid [2]) was 5100 c.p.m and the Radioactivity (Nucleic Acid [3]) was 16000 c.p.m. The Radioactivity (Nucleic Acid [4]) was 12300 c.p.m, the Effect (Schistosoma mansoni [5]) was 8 days and the Radioactivity (HeLa [6]) was 57%. It also gave a Radioactivity [7] of 27500 c.p.m, a Control (Schistosoma mansoni [8]) of 3% and a T/C (Mus musculus [9]) of 132%. It also gave a Radioactivity (Nucleic Acid [10]) of 52000 c.p.m, a Radioactivity (Nucleic Acid [11]) of 14800 c.p.m and a Radioactivity (Nucleic Acid [12]) of 15000 c.p.m. For the same molecule, the Drug mol/base pair (HeLa [13]) was 0.000203, the Radioactivity [14] was 27500 c.p.m and the Radioactivity (HeLa [15]) was 2%. It also gave a Radioactivity (HeLa [16]) of 11%, a Radioactivity (HeLa [17]) of 6% and a Drug mol/base pair (HeLa [18]) of 8.4e-05. For the same molecule, the Radioactivity (Nucleic Acid [19]) was 11500 c.p.m, the Radioactivity (HeLa [20]) was 4% and the Control (Schistosoma mansoni [21]) was 11%. It also gave a T/C (Mus musculus [22]) of 166%, a Radioactivity (HeLa [23]) of 24% and a Radioactivity (Nucleic Acid [24]) of 8000 c.p.m. The Control (Schistosoma mansoni [25]) was 39%, the Radioactivity (Nucleic Acid [26]) was 134000 c.p.m and the Radioactivity [27] was 150 c.p.m. The Radioactivity [28] was 1750 c.p.m, the Radioactivity (Nucleic Acid [29]) was 15000 c.p.m and the Radioactivity (Nucleic Acid [30]) was 6900 c.p.m. It also gave a Radioactivity [31] of 1350 c.p.m, a Control (Schistosoma mansoni [32]) of 21% and a Drug mol/base pair (HeLa [33]) of 0.00105. The Effect (Schistosoma mansoni [34]) was 9 days, the Radioactivity (Nucleic Acid [35]) was 9500 c.p.m and the Radioactivity [36] was 100 c.p.m.
